Bioassay records (PubChem BioAssay)
An excerpt weighted towards active compounds, which were near 2.1% of everything screened.
Efflux pump mplx – inhibitors of Candida efflux pumps in yeast, primary screen, S. cerevisiae, Nile Red, multiplex | S. cerevisiae Candida pump triplex | inhibition, % at 10 µM | 330,000 tested, 0.44% active | AID 485275, 2010;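 active = plate passing quality check with inhibition over a set limit, or well fluorescence over plate mean plus 4 SD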;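 also: Nile Red retained in pooled yeast measured as flow cytometry median fluorescence; 0% = buffer negative control and 100% = Enniatin B positive control; higher means more Nile Red kept so more efflux inhibition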
SUMO Mot1 rescue – yeast Mot1-301 growth rescue at high temperature, primary screen, SUMOylation pathway inhibitor project, S. cerevisiae, ATP luminescence, 38.5C; AID 2716, 2010; growth rescue, % at 18.8 µM; 320,000 tested, 1% active; S. cerevisiae Mot1-301 growth rescue; percent above DMSO median, 100 means doubled;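 active = every valid replicate shows activation above 250% relative to neutral control wells; inactive = the rest, any valid replicate at or below 250%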;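 also: OY570 slx delta 5 strain wells were the positive control but not used for scaling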
ARNT TACC3 PPI – disruptors of ARNT/TACC3 protein interaction, primary screen, biochemical, AlphaScreen, single concentration | Transforming acidic coiled-coil-containing protein 3 (Homo sapiens), Q9Y6A5 | 390,000 tested, 0.66% active | AlphaScreen His-ARNT PAS-B/GST-TACC3 binding, luminescence; TACC3 fragment carries E629A point mutation | inhibition, % at 9.99 µM;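 active = mean inhibition of replicates at least 50% and at least half of replicates each reaching 50%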;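 also: 0% = complete ARNT plus TACC3 wells and 100% = ARNT alone without TACC3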
cardiac RTF act – cardiac RTF calcium sensitivity activators, primary screen, biochemical, IANBD-TnC fluorescence, EC20 calcium; Troponin I, cardiac muscle (Homo sapiens) + Troponin T, cardiac muscle (Homo sapiens) + …; 340,000 tested, 0.24% active; activation, % at 7.2 µM; IANBD-labeled TnC RTF fluorescence at EC20 calcium; 0% EC20 calcium, 100% full calcium; AID 493008, 2010;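 active = activation above the mean over all tested compounds plus 3 SD, cut at about 30% in these data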;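 also: rise in fluorescence read as greater calcium sensitivity of cardiac thin filaments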
UCH37 inh – inhibitors of human UCH37 deubiquitinase, primary screen, biochemical, Ub-AMC cleavage, fluorescence. Ubiquitin carboxyl-terminal hydrolase isozyme L5 (Homo sapiens), Q9Y5K5. purified proteasome/UCH37. inhibition, % (concentration not given with the values). 330,000 tested, 0.33% active;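 active = mean inhibition over replicate wells above about 20%, limit read from the data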;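 also: 0% = compound-free wells with enzyme and 100% = wells lacking proteasome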
Target sequence (Q9Y5K5 whole entry, looked up): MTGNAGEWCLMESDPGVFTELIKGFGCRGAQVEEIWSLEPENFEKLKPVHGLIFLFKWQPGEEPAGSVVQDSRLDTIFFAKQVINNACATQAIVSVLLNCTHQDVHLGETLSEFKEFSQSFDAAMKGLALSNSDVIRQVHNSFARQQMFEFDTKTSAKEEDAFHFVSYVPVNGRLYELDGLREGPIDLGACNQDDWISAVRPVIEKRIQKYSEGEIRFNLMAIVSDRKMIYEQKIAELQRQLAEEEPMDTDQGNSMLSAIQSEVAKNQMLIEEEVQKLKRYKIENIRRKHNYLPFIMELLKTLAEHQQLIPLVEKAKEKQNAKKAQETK
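assay system = human UCH37 enzyme supplied as purified proteasome complex | amount = proteasome at 0.15 nM in the dispensed enzyme solution | schedule = 30 min compound-proteasome preincubation then 25 min substrate reaction, room temperature | measured by = fluorescence, ex 355 nm, em 460 nm | benchmarks = no-proteasome wells (full inhibition) and compound-free wells (no inhibition)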
Cardiac RTF inh – cardiac RTF calcium sensitivity inhibitors, primary screen, biochemical, IANBD-TnC fluorescence, EC70 calcium; AID 493244, 2011; Troponin I, cardiac muscle (Homo sapiens) + Troponin T, cardiac muscle (Homo sapiens) + …; inhibition, % at 7.15 µM; 340,000 tested, 0.12% active; IANBD-labeled cardiac RTF, Ca2+ fluorescence;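 active = inhibition above the mean inhibition of all tested compounds plus 3 SD, cut at about 17% in these data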;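 also: assay run at fixed EC70 calcium of 1.6 mM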
Mot1 SUMO dose – growth restoration of Mot1-301 yeast on galactose, dose response, SUMO pathway inhibitor project, whole organism, S. cerevisiae, ATP luminescence, cherry-picked samples; shares compounds with SUMO Mot1 rescue; S. cerevisiae Mot1-301 galactose growth, 24 h; -100 = growth of slx-deleted rescue strain; growth activity, percent, % at 42 µM; 2,300 tested, under 10 active;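 active = Signal drops as the depositor expects, and the fitted half-maximal dose is no more than ten times the top valid tested dose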;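 also: more negative values mean stronger growth rescue toward the control strain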
* hit, by the source's call; . = not tested or not shown; + = active, no number; ! = repeats disagree; [ ] = dose if it differs, or a comment.

SMILES	Efflux pump mplx	SUMO Mot1 rescue	ARNT TACC3 PPI	cardiac RTF act	UCH37 inh	Cardiac RTF inh	Mot1 SUMO dose
Cc1occc1-c1nnc(SCC(=O)N2CCN(c3ccccc3)CC2)n1C	0	495*	2	0	4	1	0
CSc1ccccc1-n1nnnc1SCC(=O)Nc1ccccc1C	0	506*	7	0	0	-3	0
CCOc1ccc(C)cc1S(=O)(=O)n1nc(C)cc1C	0	477*	0	10	4	-3	0
CCCN1C(=O)/C(=C\C=C2/Sc3ccccc3N2CCO)SC1=S	0	-20	-4	-1	12	-7	.
COC(=O)C1C2C=CC3(CN(CCc4ccccc4)C(=O)C13)O2 (centres undefined)	0	429*	.	-3	1	-4	0[21 µM]
CN1CCN(NC(=O)Nc2cccc(Cl)c2Cl)CC1	0	327	1	.	6	.	.
COc1ccc(C=NNC(=O)c2snnc2C)c(OC)c1OC	.	.	.	.	-23	.	.
O=C(/C=C/c1ccc(-c2ccccc2[N+](=O)[O-])o1)c1ccc(Br)cc1	0	2	12	10	8	-6	.
O=C(NCCCn1ccnc1)c1ccc(Cl)cc1	0	574*	-4	6	.	-3	1
CC(=NNC(=O)c1nnn(-c2nonc2N)c1-c1ccc(Cl)c(Cl)c1)c1ccncc1	.	.	.	.	2	.	.
O=c1c2c3nc4ccccc4nc3n(N=Cc3ccncc3)c2ncn1-c1ccccc1	.	.	.	.	-4	.	.
CN1C(C(=O)Nc2ccccn2)=C(O)c2sccc2S1(=O)=O	0	982*!	5	0	4	8	0
Cc1c(NS(=O)(=O)c2cccs2)cccc1-c1nc2cccnc2s1	0	-11	-2	-2	-13	-22	.
COc1ccc(CN2CC(=O)N(c3ccccc3C)C2=S)cc1OC	0	672*	-2	1	0	0	-1
COc1ccc(N(CC(=O)NCc2ccc(C)cc2)S(=O)(=O)c2c(C)nn(C)c2C)cc1	-1	585*	-8	1	2	-5	0
CCOc1ccc(C2C(C(=O)c3cccs3)=C(O)C(=O)N2Cc2cccnc2)cc1OC (centres undefined)	0	-1	-6	5	11	-10	.
COc1cccc(CN2CCN(C(=O)c3cccc4ccccc34)CC2)c1OC	0	735*	-2	0	1	-12	0
Cn1c(NCc2ccco2)nc2c1c(=O)n(Cc1ccc(Cl)cc1)c(=O)n2C	0	+	21	1	2	5	1
CC1(C)C=C(c2ccc(O)cc2)CC(C)(C)N1	1	660*	-4	1	0	-8	1
COc1cc(C=NNC(=O)Cc2nnc(N)s2)cc(OC)c1OC	.	.	.	.	3	.	.
CCOC(=O)c1sc(NC(=O)CSc2n[nH]c(-c3ccccc3)n2)c(C#N)c1C	0	472*	-5	5	.	-6	0
O=C(COc1ccccc1)NN=Cc1cc2c(cc1[N+](=O)[O-])OCO2	.	.	.	.	3	.	.
O=C(NCc1ccccc1Cl)c1ccc2c(c1)OCO2	0	650*	-11	-3	1	-3	-1
COc1ccc(C=NNc2nnc(-c3ncc[nH]3)c3ccccc23)cc1	.	.	.	.	-47	.	.
CCN1C(=O)/C(=C/C=C2/Sc3ccccc3N2CCO)SC1=S	0	.	-6	-2	9	-3	.
SMILES	Efflux pump mplx	SUMO Mot1 rescue	ARNT TACC3 PPI	cardiac RTF act	UCH37 inh	Cardiac RTF inh	Mot1 SUMO dose
COc1cc(C=NNC(=O)c2ccc(N)cc2)ccc1OC(=O)c1cccc(C)c1	.	.	.	.	-13	.	.
COc1ccccc1OCCSc1nc2ccccc2n1CCC(=O)O	0	+	-11	1	5	-9	0
C/C(=N\NC(=O)c1cccc(N/N=C(\C)c2ccc([N+](=O)[O-])cc2)c1)c1ccc([N+](=O)[O-])cc1	0	540*	2	-1	.	0	1
COc1cc(OC)cc(C(=O)NN=Cc2ccc(OC)c(COc3ccc(F)cc3)c2)c1	.	.	.	.	4	.	.
CC(=NN1CCN(Cc2ccc(Cl)cc2)CC1)c1ccc(F)cc1	.	.	.	.	2	.	.
COc1ccc(CCC(=O)NNC(=S)Nc2cccc(C(C)=O)c2)cc1	0	+	0	4	1	-1	0
COc1ccc(-c2nc3ccccc3[nH]2)cc1	0	-42	1	-6	4	0	.
O=C1c2ccccc2C(=O)c2c1ccc1c(=O)n(C3CCCCC3)[nH]c21	0	4	-6	1	7	2	.
COc1ccccc1NC(=O)Nc1ccc(Cl)c(S(=O)(=O)Nc2ccccc2OC)c1	-1	390*	0	-1	0	-17	0
CC1CCCN(C(=O)COC(=O)CSc2ccc(C(N)=O)cc2[N+](=O)[O-])C1 (centres undefined)	0	-8	32	-6	0	-10	.
CCOC(=O)Cc1cc(=O)[nH]c(N=C(N)Nc2ccc(C)c(C)c2)n1	.	.	.	.	13	.	.
CN(C)Cc1c(C(=O)NN=CC2CC=CCC2)nnn1-c1nonc1N (centres undefined)	.	.	.	.	4	.	.
Cc1nn(C)cc1S(=O)(=O)Nc1ccccc1Br	0	6	-3	-2	4	-3	.
COc1ccccc1/C=N/NC(=S)NCc1ccco1	0	-6	3	-1	.	-8	.
COc1ccc(N2C(=O)CC(NCc3cccs3)C2=O)cc1 (centres undefined)	0	359*	.	-4	4	-19	1
CCCN1C(=O)c2ccccc2NC1c1ccc(C)cc1 (centres undefined)	0	458*	-10	10	-409	0	1
COC(=O)Cn1cc(C=NNC(=O)c2ccc(C#N)cc2F)c2ccccc21	.	.	.	.	12	.	.
Cc1cccc(C)c1NC(=S)NN=Cc1ccc(C(=O)O)cc1	.	.	.	.	8	.	.
O=C(NN=C/C=C/c1ccccc1)c1ccc(Br)cc1	.	.	.	.	0	.	.
COc1cc(C=Nn2cnnc2)ccc1OS(=O)(=O)c1ccccc1[N+](=O)[O-]	.	.	.	.	1	.	.
NC1=NC(=Nc2ccc(S(N)(=O)=O)cc2)c2ccccc21	0	419*	-1	-4	6	-6	0[21 µM]
COc1ccc(Cl)cc1C(=O)NCCc1ccc(S(=O)(=O)NC(=O)NC2CCCCC2)cc1	0	390*!	1	-5	.	1	0
